DSG3 Ab inh – blocks pemphigus antibody binding to human desmoglein-3; DSG3-coupled beads, scFv-anti-DSG3-GFP binding, flow cytometry; hits give low values; actives 0.48% (n = 310,000); binding (percent of control), % at 10 µM; P32926;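 active = binding more than 3 SD below its plate's average and above zero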;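 also: hits lower antibody fragment binding to DSG3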
MBD2 inh – MBD2-methylated oligo binding inhibition; TR-FRET, MBD2 binding to methylated oligonucleotide; Q9UBB5; inhibition, % at 4.4 µM; AID 686964; actives 0.31% (n = 370,000); in the data active = inhibition above about 13%
Target sequence (Q9UBB5 whole entry, looked up): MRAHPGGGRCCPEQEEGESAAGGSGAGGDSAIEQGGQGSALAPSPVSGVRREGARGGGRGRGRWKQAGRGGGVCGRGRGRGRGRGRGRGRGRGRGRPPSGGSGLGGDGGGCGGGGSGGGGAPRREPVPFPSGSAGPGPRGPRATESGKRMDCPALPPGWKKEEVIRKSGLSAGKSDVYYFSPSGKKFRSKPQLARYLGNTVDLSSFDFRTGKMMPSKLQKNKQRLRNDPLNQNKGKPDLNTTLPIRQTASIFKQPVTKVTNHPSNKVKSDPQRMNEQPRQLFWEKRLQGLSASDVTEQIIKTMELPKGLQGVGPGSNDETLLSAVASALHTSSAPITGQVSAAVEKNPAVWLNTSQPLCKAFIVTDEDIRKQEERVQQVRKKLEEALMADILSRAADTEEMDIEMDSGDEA
HCV NS3 hel inh – blocks Hepatitis C virus NS3 helicase unwinding; actives 0.56% (n = 290,000); inhibition, % at 10.9 µM; NS3 helicase DNA unwinding, Cy5 molecular beacon fluorescence;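 active = inhibition above the mean of all tested compounds plus 3 SD, set per campaign, cut at about 35% in these data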
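assay system = NS3 helicase fragment of HCV | buffer or medium = MOPS pH 6.5, MgCl2, DTT, Tween20, BSA | timing = 60 min unwinding reaction at 25 °C after ATP addition | signal = Cy5 beacon fluorescence read at start and 1 h | read-out basis = % inhibition of unwinding | control set = low DMSO, high thioflavine S at 110 µM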
DNMT1 inh – DNMT1 (human) enzyme inhibition | P26358 | DNMT1 molecular beacon, Hinp1I cleavage, fluorescence | inhibition (reported as % activation of signal), % at 10 µM | actives 0.83% (n = 360,000) | AID 588458; in the data active = inhibition above about 50%
SUMO1 PPI mod – modulators of human SUMO1-mediated protein-protein interactions. P63165. inhibition, % at 20 µM. SUMO1 binding to a labelled peptide, TR-FRET, 1 h. actives 0.33% (n = 360,000); in the data active = inhibition above about 37%
Target sequence (P63165 whole entry, looked up): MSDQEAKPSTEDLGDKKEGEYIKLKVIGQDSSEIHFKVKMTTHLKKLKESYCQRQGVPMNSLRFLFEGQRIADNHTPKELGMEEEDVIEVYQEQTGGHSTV
UHRF1 binding – human UHRF1 methylated DNA binding inhibitors. Q96T88. UHRF1 binding to methylated oligo, TR-FRET. inhibition, % at 4.4 µM. actives 0.75% (n = 370,000). AID 687016; in the data active = inhibition above about 21%;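 also: UHRF1 SRA domain binding a hemimethylated CpG hairpin DNA probe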
DNMT1 confirm – confirmation of human DNMT1 inhibitors; DNMT1 molecular beacon HinP1I cleavage, fluorescence; inhibition, % at 10 µM; shares compounds with DNMT1 inh; actives 8% (n = 2,300); AID 602385;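 active = average inhibition of at least 30% in the single-concentration confirmation test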
Beacon interf – counter-screen for DNMT1 inhibitors: spectral interference; shares compounds with DNMT1 inh; DNMT1 molecular beacon spectral interference counterscreen, fluorescence 485/520; activation (fluorescence interference), % at 10 µM; actives 1% (n = 2,300);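 active = activation of at least 30% at 10 µM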;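 also: DNMT1 catalytic domain with a HinP1I cleavage step and a FAM/dabcyl DNA beacon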
Of the large screens only hits and unclear results are named; the others gave an inactive call (follow-up assays come after a bar, where shown). Hits are enriched below; roughly 2.5% of the tested compounds scored in any of these assays.

O=C(O)Cn1ncc2c1-c1ccoc1CC2	DNMT1 inh 89 | DNMT1 confirm inactive | Beacon interf inactive
Cc1ccccc1NC(=O)/C(C#N)=C/c1ccccc1C(F)(F)F	none (no result: DSG3 Ab inh)
CCOc1ccc(NS(=O)(=O)c2ccc(C(=O)N(C)CC(=O)Nc3ccc(OC)cc3)cc2)cc1	none (no result: HCV NS3 hel inh)
O=C(O)c1cccc(-n2cccc2/C=N/O)c1	DNMT1 inh 105 (no result: DSG3 Ab inh) | DNMT1 confirm inactive | Beacon interf inactive
COC(=O)c1cc(C(C)=O)c(C)[nH]c1=O	none
COc1ccc(NC(=O)c2c3c(nc4ccccc24)CCC3)cc1S(=O)(=O)N1CCOCC1	DNMT1 inh 86 | DNMT1 confirm inactive | Beacon interf inactive
Cc1ccc(NC(=O)Nc2nnc(-c3ccccc3F)s2)cc1	DNMT1 inh 56 | DNMT1 confirm inactive | Beacon interf inactive
Cc1ccc(NC(=O)COC(=O)c2cc(C)nc3ccccc23)c([N+](=O)[O-])c1	DNMT1 inh 64 | DNMT1 confirm inactive | Beacon interf inactive
Cc1cc(C)cc(OC2CCCCC2NS(=O)(=O)c2ccccc2)c1 (stereo not drawn)	none
O=C(O)CCN(Cc1ccccc1)S(=O)(=O)c1ccc(Cl)cc1F	none
COc1ccc(S(=O)(=O)N(C)CC(=O)NCc2cccnc2)cc1C	none
CCOC(=O)c1ccc(-c2c(-c3ccc4c(c3)OCO4)noc2C)cc1F	none
CN1CCN(NC(=O)/C=C/c2ccc(Br)cc2)CC1	none
CCOC(=O)N1CCC(NS(=O)(=O)c2ccc3c(c2)oc(=O)n3C)CC1	DNMT1 inh 53 | DNMT1 confirm inactive | Beacon interf inactive
CC1CCN(c2nc(/C=C/c3ccccc3)nc3ccccc23)CC1	none
O=C(N/N=C/c1cccc([N+](=O)[O-])c1)C1COc2ccccc2O1 (stereo not drawn)	none
COC(=O)c1ccc2nc(C3CCCCC3)c(Cc3ccccc3)n2c1	none (no result: DSG3 Ab inh, HCV NS3 hel inh)
O=C(CSc1nccc(=O)[nH]1)NCc1ccc2c(c1)OCO2	none
CCCCN(C(=O)c1cccc(S(=O)(=O)N2CCCC2)c1)c1c(N)n(CCC)c(=O)[nH]c1=O	none (no result: HCV NS3 hel inh)
N#Cc1ccc(-c2ccccc2)nc1SCC(=O)c1cc2ccccc2oc1=O	DNMT1 inh 70 (no result: DSG3 Ab inh) | DNMT1 confirm inactive | Beacon interf inactive
C=CC[C@@H](CC(=O)N[C@@H](CO)Cc1ccccc1)C(=O)NC[C@H](OC(=O)[C@@H](CC=C)Cc1ccc(F)cc1)c1ccccc1	none (no result: HCV NS3 hel inh)
O=C(N/N=C/c1ccc2c(c1)OCO2)c1cc(-c2ccccc2)nc2ccccc12	none
CN(CC(=O)Nc1ccc(F)cc1)C(=O)c1cc(-c2ccco2)nc2ccccc12	DNMT1 inh 84 (no result: HCV NS3 hel inh) | DNMT1 confirm inactive | Beacon interf inactive
CSc1sc(-c2n[nH]c(=S)n2C)c2c1C=CCC2	DNMT1 inh 66 | DNMT1 confirm inactive | Beacon interf inactive
CCOc1ccc(-c2nnc3sc(COc4ccc(C)cc4)nn23)cc1	none
O=C(O)/C(=C\c1ccc(Cl)c([N+](=O)[O-])c1)c1ccc(S(=O)(=O)N2CCCCC2)s1	none
CCOc1cc(/C=C2\CCCc3c2nc2ccccc2c3C(=O)O)ccc1OC	DNMT1 inh 61.0 | DNMT1 confirm inactive | Beacon interf inactive
NCCCNC(=O)Cn1c(=O)c2c3c(sc2n(Cc2ccccc2)c1=O)CCCC3	none
CC1=CC2=C(C=O)C(=O)C(C)(O)C(O)C2=CO1 (stereo not drawn)	none (no result: HCV NS3 hel inh)
C=C/C(C)=C/CC1C(=C)CCC2C(C)(C(=O)O)CCCC12C (stereo not drawn)	DNMT1 inh 81 (no result: HCV NS3 hel inh) | DNMT1 confirm inactive | Beacon interf inactive
CC1CCCN(CCCNC(=O)C2CCC(CNS(=O)(=O)c3cccc4nsnc34)CC2)C1 (stereo not drawn)	DNMT1 inh 50.4 (no result: MBD2 inh, UHRF1 binding) | DNMT1 confirm inactive | Beacon interf inactive
Oc1ccc(-c2cn3ccccc3n2)cc1	DNMT1 inh 153 | DNMT1 confirm inactive | Beacon interf inactive
Cc1cccc(NC(=O)NCc2ccc3c(c2)cc(C)n3C)c1	DNMT1 inh 57 | DNMT1 confirm inactive | Beacon interf inactive
O=C(CSc1nnc(-c2ccc(OC(F)F)cc2)o1)NC(=O)NCc1ccco1	DNMT1 inh 83 | DNMT1 confirm inactive | Beacon interf inactive
Fc1cc(F)c2nc(Nc3nc4cc5c(cc4s3)OCO5)sc2c1	DNMT1 inh 72, SUMO1 PPI mod 83 | DNMT1 confirm inactive | Beacon interf inactive
C/C=C/C(=O)OCC(=O)Nc1cccc(F)c1	none
Cc1cccc(NC(=O)CCc2nc3sc4c(c3c(=O)[nH]2)CCCC4)c1	none (no result: HCV NS3 hel inh)
CCCCCCCC(=O)Nc1ccc(C(=O)N/N=C/c2cccc([N+](=O)[O-])c2)cc1	DNMT1 inh 78 (no result: DSG3 Ab inh) | DNMT1 confirm inactive | Beacon interf inactive
Cc1cccc(NC(=O)CN2C(=O)N/C(=C\c3ccc(-c4cccc(C(=O)O)c4)o3)C2=O)c1	none
COc1ccc(CCNC(=S)Nc2ccc(C)cc2C)cc1	none
Cc1nnc(NC(=O)CSc2ccc(-c3ccco3)nn2)s1	DNMT1 inh 52.6 | DNMT1 confirm inactive | Beacon interf inactive
COc1ccc(NS(=O)(=O)c2cccc(C(=O)N/N=C/c3ccccc3OC)c2)cc1	none (no result: HCV NS3 hel inh)
N=C1/C(=C\c2ccc(Br)o2)C(=O)N=C2SC(CC(=O)N3CCCCC3)=NN12	DNMT1 inh 94, SUMO1 PPI mod 46 | DNMT1 confirm inactive | Beacon interf inactive
CCn1c(SCC(=O)Nc2cc(NC(C)=O)ccc2OC)nnc1-c1ccncc1	none (no result: DSG3 Ab inh, DNMT1 inh, SUMO1 PPI mod)
COc1ccccc1NC(=O)c1c(NC(=O)c2ccco2)sc2c1CCC2	none
CCOc1ccc(Cl)cc1-c1cc(C(=O)NC2CCCCC2)[nH]n1	DNMT1 inh 74, UHRF1 binding 79 (no result: DSG3 Ab inh, HCV NS3 hel inh) | DNMT1 confirm inactive | Beacon interf inactive
CCCCN(C(=O)c1cccc(-n2cccc2)c1)c1c(N)n(CCC)c(=O)[nH]c1=O	DNMT1 inh 62 (no result: HCV NS3 hel inh) | DNMT1 confirm inactive | Beacon interf inactive
Cc1ccc(-c2nc3ccc(Br)cn3c2CC(C)(C)C)cc1	none (no result: HCV NS3 hel inh)
COc1cccc(-c2[nH]nc3c2C(c2ccoc2)C(C#N)=C(N)O3)c1 (stereo not drawn)	DNMT1 inh 67 | DNMT1 confirm inactive | Beacon interf inactive
Cc1ccc(C(=O)Nc2ccc(S(=O)(=O)N3CCN(C)CC3)cc2)cc1	DNMT1 inh 67 | DNMT1 confirm inactive | Beacon interf inactive
O=C(NCc1cccc(CNC(=O)C(=O)NCc2ccco2)c1)C(=O)NCc1ccco1	DNMT1 inh 91 | DNMT1 confirm inactive | Beacon interf inactive
CCC(C)[C@H](N)c1nnc(SCC(=O)c2ccc(Cl)cc2)o1 (stereo partly drawn)	none
Cc1cccc(OCc2nnc(SCC(=O)Nc3ncc(C)s3)o2)c1	none

Compound activity: PubChem, several laboratories
